Measured values reported in BindingDB's records for doi:10.1021/jm048999e (2005).

Molecular target: T1, 5-hydroxytryptamine receptor 1A (Rattus norvegicus, UniProt P19327)
T1 sequence (P19327 whole entry): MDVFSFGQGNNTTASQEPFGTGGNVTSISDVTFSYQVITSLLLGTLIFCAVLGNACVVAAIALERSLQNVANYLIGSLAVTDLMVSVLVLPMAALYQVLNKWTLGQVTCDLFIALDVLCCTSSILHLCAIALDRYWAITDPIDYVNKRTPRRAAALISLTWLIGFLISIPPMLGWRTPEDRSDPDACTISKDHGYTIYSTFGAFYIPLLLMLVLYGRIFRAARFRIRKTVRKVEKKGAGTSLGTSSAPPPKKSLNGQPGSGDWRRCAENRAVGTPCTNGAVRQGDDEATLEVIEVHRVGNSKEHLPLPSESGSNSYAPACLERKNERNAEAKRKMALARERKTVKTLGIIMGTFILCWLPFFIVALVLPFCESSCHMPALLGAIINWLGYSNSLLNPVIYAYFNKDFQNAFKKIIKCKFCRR
Test: In vitro inhibition of [3H]8-OH-DPAT binding to 5-hydroxytryptamine 1A receptor in rat cerebral cortex membranes
How it was run: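 Rat cerebral cortex membranes (about 1 mg protein) incubated 15 min at 37 °C with 0.6 nM [3H]-8-OH-DPAT in 50 mM Tris-HCl, pH 7.4, containing 10 nM clonidine and 30 nM prazosin. Nonspecific binding with 10 µM 5-HT. Compounds screened at 10^-6 M; curves run if displacement exceeded 55%. Filtration, scintillation counting, triplicates, 2-4 experiments; Ki by Cheng-Prusoff.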

## O=c1n(CN2CCN(c3cccc4ccccc34)CC2)c(O)c2n1CCC2 [2-(4-Naphthalen-1-yl-piperazin-1-ylmethyl)-tetrahydro-pyrrolo[1,2-c]imidazole-1,3-dione]
  Ki: 10.4 nM
